# Compounds with a hit are over-represented: about 1.7% of the library has one in this group of screens.
# ZTA DNA inh = counter-screen for EBNA-1 inhibitors: inhibitors of Epstein-Barr virus ZTA; P03206; ZTA-DNA binding, fluorescence polarization; inhibition, % at 11 µM; actives 0.15% (n = 320,000); in the data active = inhibition above about 33%
# Apaf1 inhib = inhibitors of human Apaf-1 apoptosome, primary screen, biochemical, DEVD-Rh110 fluorescence, uHTS. Apoptotic protease-activating factor 1 (Homo sapiens), O14727. reconstituted apoptosome caspase-3 activity. inhibition, % at 20 µM. actives 0.71% (n = 330,000). AID 489030, 2010; active = inhibition of at least 40% at 20 µM
#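 System: reconstituted apoptosome with Apaf-1, cytochrome c, caspase-9, procaspase-3, dATP; Signal: Rh110 fluorescence intensity; Schedule: 30 min compound preincubation, 50 min activation, room temperature; Reagent: cytochrome c trigger plus (Z-DEVD)2-Rh110 caspase-3 substrate.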
# UBC13 inh = UBC13 polyubiquitin chain formation inhibitors, primary screen, biochemical, TR-FRET, uHTS; Ubiquitin-conjugating enzyme E2 N (Homo sapiens), P61088; inhibition, % at 20 µM; actives 0.47% (n = 330,000); AID 485273, 2010; in the data active = inhibition above about 45%, passing the limit was not always enough
# Target sequence (P61088 whole entry, looked up): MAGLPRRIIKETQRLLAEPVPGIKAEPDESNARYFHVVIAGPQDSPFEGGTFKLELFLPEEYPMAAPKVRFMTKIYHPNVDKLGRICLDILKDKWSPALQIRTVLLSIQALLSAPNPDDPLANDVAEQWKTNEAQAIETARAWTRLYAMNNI
# PREPL inh = PREPL enzyme inhibitors, primary screen, biochemical, fluorescence polarization; recombinant PREPL, fluorescence polarization activity-based probe; inhibition, % at 5.96 µM; actives 0.68% (n = 320,000); in the data active = inhibition above about 43%
# EBNA-1 inhibitor = EBNA-1 DNA-binding inhibitors, primary screen, biochemical, fluorescence polarization; actives 0.34% (n = 300,000); inhibition, % at 14.8 µM; in the data active = inhibition above about 28%
# Casp3 UBC13 ctr = CASP3 inhibitor validation, counterassay for project on UBE2N polyubiquitination blockers, biochemical, one dose. Recombinant caspase-3, Caspase-Glo 3/7 luminescence, 60 min. AID 488856, 2010. inhibition, % at 20 µM. shares compounds with UBC13 inh. actives 4% (n = 1,400);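 active = mean inhibition across replicates above about 26%, limit read from the data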
# Target sequence (P42574 whole entry, looked up): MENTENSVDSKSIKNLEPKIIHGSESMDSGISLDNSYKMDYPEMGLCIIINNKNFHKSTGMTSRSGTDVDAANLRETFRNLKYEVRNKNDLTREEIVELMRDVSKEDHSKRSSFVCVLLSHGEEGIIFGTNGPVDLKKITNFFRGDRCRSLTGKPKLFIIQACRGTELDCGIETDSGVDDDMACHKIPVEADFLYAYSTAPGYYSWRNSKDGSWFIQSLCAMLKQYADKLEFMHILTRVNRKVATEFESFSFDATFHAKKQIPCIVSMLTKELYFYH
# UBC13 conf = UBC13 polyubiquitination inhibitors, single-point retest, confirmation, biochemical, TR-FRET, single concentration; shares compounds with UBC13 inh; inhibition, % at 10 µM; actives 68% (n = 1,400); AID 488859, 2010; in the data active = inhibition above about 45%
# Apaf-1 inh conf2 = Apaf-1 inhibitors, single-dose retest, confirmation, biochemical, fluorescence, DEVD-Rh110, 20 µM. reconstituted apoptosome, caspase-3 DEVD-Rh110 fluorescence. actives 25% (n = 1,800). inhibition, % at 20 µM. shares compounds with Apaf1 inhib;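 active = mean inhibition of at least 40% at 20 µM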
# Rh110 interf inh = Rh110 fluorescence interference by putative Apaf-1 inhibitors, confirmation, artefact control for Apaf-1 inhibitor project, biochemical, 20 µM; shares compounds with Apaf1 inhib; AID 504615, 2011; quenched caspase reaction; 1,800 tested, under 10 active; activation (fluorescence interference), % at 20 µM;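 active = signal rise of 40% or more at 20 µM, treated as a fluorescence artifact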
# Fluor interf inh = fluorescence interference of Apaf-1 inhibitor hits, dose response, artefact control for Apaf-1 inhibitor project | shares compounds with Apaf1 inhib | fluorescence interference counterscreen, Apaf-1 assay format | IC50, µM | 460 tested, under 10 active | AID 588538, 2011; call rule not given here
# A number is an active result; – = inactive; · = no result given.
SMILES,ZTA DNA inh,Apaf1 inhib,UBC13 inh,PREPL inh,EBNA-1 inhibitor,Casp3 UBC13 ctr,UBC13 conf,Apaf-1 inh conf2,Rh110 interf inh,others
COc1ccc(O[C@H]2C=C[C@@H](c3ccccc3)O[C@@H]2COC(=O)CC/C(C)=N/OC[C@@H](O)COCc2ccco2)cc1,–,–,–,–,–,·,·,·,·,
CN(C)CCCN(C(=O)c1ccc(S(=O)(=O)N2CCCCC2)cc1)c1nc2cc3c(cc2s1)OCO3,–,42,55,–,–,–,90,–,–,
C#CCOCCOCCOCCNc1nc(N2CCN(C(=O)CCCCCCCCCCNC(=O)[C@H]([C@@H](C)CC)n3cc(CCCCCN)nn3)CC2)nc(N2CCN(C(=O)CCCCCCCCCCNC(=O)[C@H](CCCCN)n3cc(CCCC(=O)O)nn3)CC2)n1,–,56,114,–,–,–,105,–,–,
CN(C)CCCN(C(=O)c1ccc(S(=O)(=O)N2CCCC2)cc1)c1nc2ccc(Br)cc2s1,–,53,70,–,–,–,97,–,–,
COc1ccc(C2(C(=O)Nc3ccc(C)c(C)c3)CCOCC2)cc1,–,–,–,–,–,·,·,·,·,
CN(C)CCCN(C(=O)c1ccc(C(=O)c2ccccc2)cc1)c1nc2cc3c(cc2s1)OCO3,–,60,72,–,–,–,106,–,–,
COc1ccc2nc(NC(=O)CSc3ccccc3)sc2c1,–,–,–,–,–,·,·,·,·,
COc1ccc(C(C[N+](=O)[O-])c2c(C)[nH]n(-c3ccccc3)c2=O)cc1 (stereo not given),–,95.8,–,–,–,·,·,64.7,–,Fluor interf inh=–
COc1cccc(-c2noc(CCCC(=O)NC3CCCC3)n2)c1,–,–,–,–,–,·,·,·,·,
C#CCOCCOCCOCCNc1nc(N2CCN(C(=O)CCCCCCCCCCNC(=O)[C@H](CO)n3cc(CCCSC)nn3)CC2)nc(N2CCN(C(=O)CCCCCCCCCCNC(=O)[C@H](CCCCN)n3cc(CCO)nn3)CC2)n1,·,74,113,–,·,–,124,42,–,Fluor interf inh=–
CN(C)c1ccc(/C=C2\CCC/C(=C\c3ccccc3)C2=O)cc1,–,·,·,–,–,·,·,·,·,
COc1cccc(/C=C2/Sc3ccc(C(=O)NCCN4CCCCCC4)cc3NC2=O)c1,–,–,66,–,–,–,92,–,–,
CN1CCN(c2cc3c(c4c2[nH]c2ccccc24)C(=O)CC(C)(C)C3)CC1,–,50,–,–,–,·,·,–,–,
COc1cc(O)c(NC(C)=O)c2nonc12,–,86.5,–,–,–,·,·,–,–,
CCc1ccc(NC2=CC(=O)C(=O)c3ccccc32)cc1,·,91.7,–,·,·,·,·,85.7,–,Fluor interf inh=–
O=C1C2C(c3ccccc3)C=CC(c3ccccc3)C2C(=O)N1C1CCCCC1 (stereo not given),–,–,–,–,–,·,·,·,·,
CCCN(C(=O)COC(=O)c1cc(CC)c(C)s1)c1c(N)n(Cc2ccccc2)c(=O)[nH]c1=O,–,–,–,–,–,·,·,·,·,
COc1ccc(C(CNC(=O)c2cc3c(s2)CCC(C)C3)N2CCCC2)cc1 (stereo not given),–,61,59,–,·,–,–,–,–,
CC(C)(C)C1CCC(CN2C(Nc3ccccc3)=NC[C@@H]2Cc2ccccc2)CC1 (stereo not given in full),·,75,72,–,·,–,77,–,–,
OC(CNCC1CCCO1)Cn1c2ccc(Cl)cc2c2cc(Cl)ccc21 (stereo not given),–,43,49,–,–,–,89,–,–,
O=C(O)C(Cc1ccccc1)N1C(=O)c2cccc3cccc(c23)C1=O (stereo not given),–,–,–,–,–,·,·,·,·,
Oc1ccc(-c2cnc3ccccc3n2)cc1,–,–,–,–,–,·,·,·,·,
Cc1ccccc1NC(=O)CN1CCN(Cc2ccccc2)CC1,–,–,–,–,–,·,·,·,·,

# Screens (PubChem)
